What was measured:
Type in all cases: functional, cell-based
[1] = Cytotoxicity against human KB3-1 cells after 72 hrs by MTT assay; details: KB 3-1, 72 h
In short: (§1)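 Cells grown in RPMI-1640 with 10% FBS, 2 mM L-glutamine and gentamicin; seeded at 1 × 10⁴ cells/well and left to attach overnight at 37 °C, 5% CO₂. Compounds were dissolved in DMSO, diluted into FBS-free medium and tested at 5 × 10⁻⁵, 10⁻⁵, 10⁻⁶ and 10⁻⁷ M for 72 h. MTT was added for 3 h, formazan dissolved in DMSO and read at 590 nm. Triplicates; IC50 derived graphically from % viability loss versus untreated controls.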

A549 = assay: Cytotoxicity against human A549 cells after 72 hrs by MTT assay; details: A549, 72 h
In short: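 Compounds were dissolved in DMSO, diluted into FBS-free medium and tested at 5 × 10⁻⁵, 10⁻⁵, 10⁻⁶ and 10⁻⁷ M for 72 h. MTT was added for 3 h, formazan dissolved in DMSO and read at 590 nm. Triplicates; IC50 derived graphically from % viability loss versus untreated controls.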

[2] = Cytotoxicity against human multi drug resistant subclone KB 8.5 cells after 72 hrs by MTT assay; in short: as §1
[3] = Cytotoxicity against human Caov3 cells after 72 hrs by MTT assay; details: Caov-3, 72 h; in short: as §1

Compound | IC50 [1] | IC50 (A549) | IC50 [2] | IC50 [3]
CN1C/C(=C\c2ccncc2)C(=O)/C(=C/c2ccncc2)C1 | 3 µM | 4.2 µM | 7.4 µM | 5.1 µM
CN1C/C(=C\c2cccnc2)C(=O)/C(=C/c2cccnc2)C1 | 20.2 µM | > 20 µM | 40.4 µM | > 20 µM
O=C1/C(=C/c2cccnc2)CNC/C1=C\c1cccnc1 | 24.4 µM | 11.1 µM | 30 µM | 9.2 µM
CCOP(=O)(OCC)N1C/C(=C\c2cccnc2)C(=O)/C(=C/c2cccnc2)C1 | 5 µM | 10.4 µM | 5.3 µM | 8.1 µM
CCOP(=O)(CCN1C/C(=C\c2cccnc2)C(=O)/C(=C/c2cccnc2)C1)OCC | > 40 µM | > 40 µM | > 40 µM | > 40 µM
CCOP(=O)(CCCCN1C/C(=C\c2cccnc2)C(=O)/C(=C/c2cccnc2)C1)OCC | 6.1 µM | 15.4 µM | 9.5 µM | 6.2 µM
O=C1/C(=C/c2ccncc2)CNC/C1=C\c1ccncc1 | 5 µM | 10.3 µM | 8.5 µM | 6 µM
CCOP(=O)(OCC)N1C/C(=C\c2ccncc2)C(=O)/C(=C/c2ccncc2)C1 | 2.1 µM | 8.2 µM | 5.1 µM | 4.3 µM
N[C@@H](Cc1ccc(N(CCCl)CCCl)cc1)C(=O)O |  |  |  | 50 µM
COc1cccc2c1C(=O)c1c(O)c3c(c(O)c1C2=O)C[C@@](O)(C(=O)CO)C[C@@H]3O[C@H]1C[C@H](N)[C@H](O)[C@H](C)O1 [DOXORUBICIN] |  |  | 3.3 µM | 
